Laboratory results reported in the EternaBench riboswitch data.

System: MS2 coat protein
Assay: apparent Kd, MS2 coat protein; higher = weaker binding; RNA-MaP array; FMN 200 µM where present
In short: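 In 100 mM Tris-HCl pH 7.5, 80 mM KCl, 4 mM MgCl2, BSA, DTT, yeast tRNA and Tween-20, SNAP-549-labelled MS2 coat protein was titrated from 0.7 or 1.5 nM, doubling to 3 µM, over designs transcribed by stalled E. coli RNA polymerase on Illumina sequencing-chip clusters. This was done first without ligand, then with ligand held constant. After green signal was normalised to red-channel RNA signal and control-cluster median Fmax, the apparent Kd was taken as the median of filtered per-cluster binding-curve fits.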

[1] = designed as: OFF switch for flavin mononucleotide, no ligand
[2] = ligand present: flavin mononucleotide, designed as: OFF switch for flavin mononucleotide
[3] = designed as: ON switch for flavin mononucleotide, no ligand
[4] = ligand present: flavin mononucleotide, designed as: ON switch for flavin mononucleotide

Sequence | apparent Kd [1] [nM] | apparent Kd [2] [nM] | apparent Kd [3] [nM] | apparent Kd [4] [nM]
AAAAGUACAGGAUAUACAUGAGGAUCACCCAUGUAGAAAGGAAGUGUAAAAAAAAAGUGUAGAAGGGUGCAUGA | 33.1 | 27.9 |  | 
ACAUGAGGAUGAGGAUAUUCAUACAUGAGGAUAGAAGAAGGCAUACAUGAGGAUCACCCAUGUAUACACAUGAGGAUCUCCCAU | 25.5 | 30.5 |  | 
AUAAAACAUGAGGAUCACCCAUGUAAUAAGAACCGAGGAUAUGGAAAUAAUAAUAAUAAACCAGAAGGUGGUGAUC |  |  | 146 | 326
UUCACGUAUAUAGGAUAUGCGGGCAAAUAACGCGCAGAAGGAUAUACAUGAGGAUCACCCAUGUAUUGAGACCUCAUACGCCGC | 7.47 | 9.38 |  | 
AUGGGUGUACCUUCACAUGAGGAUCACCCAUGUACGGGUGCGCAGGAUAUCCCAAAAGUCAGUAAGGAGAAGGGCGUAUGCCUG | 312 | 306 |  | 
ACUUAUAGAGGAUAUACAGUAUAUUACAUGAGGAUCACCCAUGUUCUUCAAUGUAUAUAUGUAGAAGGCUAAGGAA | 206 | 541 |  | 
UUGUAAACUAUCCGUACAUGAGGAUCACCCAUGUGCAAGAGCAGAAGGACGUGGCACUCGAGUACGUAGGAUAUGCAUGGAUGG |  |  | 27.1 | 9.59
CCCUCACAUGAGGAUCACCCAUGUCAGGAUAUUCAAAGCGCAAAUGCGCCAAAUGCAGGAAGAAGGGACGUGCC | 15.1 | 20.5 |  | 
ACUAGAUGAGGAUAUGCAUAUUUUCGUGUUCUUCUAGGUUAACAUGAGGAUCACCCAUGUAGAAGGCGUCUAUU | 20.6 | 38 |  | 
UGAUAGGACAGAGGAUAUGCCGAUAGGCUCUACUAUCGAAGAAUCCUCACAUGAGGAUCACCCAUGUAGAAGGCUGUCCUAUCU | 19.1 | 48 |  | 
UGUCGGAGCAGAGGAUAUACAUGAGGAUCACCCAUGUAAUAGGAUGAAGCCUGGAAACAGGCAAUGUAGAAGGCUGCUCCGACA | 57.9 | 670 |  | 
UGACGUAAAGAGAAGGGCUACUGGUUGAAACCUGCGGCCUCUGGAACAUGAGGAUCACCCAUGUAGCAGGAUAUCUUUGCAUCA | 166 | 18.1 |  | 
AGAUGACGAUGUUAUCUUCGUCGGACAUGAGGAUCACCCAUGUAGGAUAUGCUACUCAAAGAGUAGCAGAAGGACAUGUGUCUU | 37.4 | 245 |  | 
AUCAGCUCGUCAGGAUAUACGUCACUGCGCCAGCAGUGUGGUAAGAUCACAUGAGGAUCACCCAUGUAGAAGGGACGAGCUGAU | 15 | 242 |  | 
AGGAGGUCAGGAUAUGCUGCUCGUCACUUGCGUGAUGAGUAGCAGAAGGGACAUGAGGAUCACCCAUGUAAAGA | 55.7 | 95.7 |  | 
CCGGUAAAGGAGGAUAUAGGAGUCGAUAGACACCUAGAAGGCCUGACAUGAGGAUCACCCAUGUGUCCUUCCGG | 17.7 | 76.7 |  | 
GGGUACAUCGGAGGAUAUCAUGUAUAUACAUGAGGAUCACCCAUGUCGAUGGAGACAUCGGAGAUUGAGAAGGCCGAUGUACCG |  |  | 826 | 31.5
GUUGUUUCUGAGGAUAUUAUUUUAUUCGAUUGAUAAGAAGGCAGUACAUGAGGAUCACCCAUGUGGGUUGUUUG | 60.6 | 122 |  | 
AUACUAAAUGAAGGAUAUCUAAGCAUAAACCUGAGAGAAGGUCAUUUUUACAUGAGGAUCACCCAUGUUGUGAUUAAUGGGUAA | 201 | 366 |  | 
CCUCCACAUGAGGAUCACCCAUGUCAGGAUAUCGUGCGCGCGUUUUCGGUCUUUCGCGCGAGAAGGGACGACUG | 30.3 | 30.9 |  | 
AUGCUAGUGUGAGGAUAUCAACAUGAGGAUCACCCAUGUUGGAAGUACACGACAUGCGGUACAUUUGAGAAGGUACAUUAGCAU | 58.2 | 108 |  | 
GACAAACAUGAGGAUCACCCAUGUUCAGACGAACAAGGAUAUGUGUGGAAACCAUACUAUACAGAAGGUGUCUGUC |  |  | 48.6 | 31.1
CAGCACUGUCGAGAGGAUAUGCGGUGAUGGACAUGAGGAUCACCCAUGUUAGCGACAGCAUCACGGCAGAAGGCUCUACUGCUGC |  |  | 13.2 | 12.2
GCGUCUUAGUAGAAGGGACAUCGGCUGGUAAGCAUCAUCUCCUUCUCACAUGAGGAUCACCCAUGUCAGGAUAUACUAAGAUGC | 11.5 | 43.1 |  | 

Sequence | apparent Kd [1] [nM] | apparent Kd [2] [nM] | apparent Kd [3] [nM] | apparent Kd [4] [nM]
CCGAAUAAGCAGGAUAUCGAAUCGGAGACGAUUCGAGAAGGGUUAACAUGAGGAUCACCCAUGUUCCUUAACGG | 19.1 | 20.8 |  | 
UCAGAAGUCACAGGAUAUCCGGCGUAGCACACAGGAGAAGGGUGAUCACGAGCACAUGAGGAUCACCCAUGUGACAUUUGUGGG |  |  | 53.6 | 27.5
CAGCGCUGUCGAGAGGAUAUGCGGUGAUGGACAUGAGGAUCACCCAUGUUAGCGACAGCAUCACGGCAGAAGGCUCUACCCGCUG |  |  | 13.2 | 12.8
AGCAUGUGAGGAUAUGCAGACUCCGGUAAAUCUGGAGUCCGGUAGAAGGCACAUGAGGAUCACCCAUGUGAGAU | 43.4 | 119 |  | 
AAGGAUCGAGGAUAUACAUAGAUACAGAUACAUGUAGACCUACAUGAGGAUCACCCAUGUAGAAGGCGAUCAUA | 18.8 | 33.7 |  | 
UUGGACGUCGUAGGAUAUGUAGGAUAUUCCUACAUGAGGAUCACCCAUGUUGACAUGGAAGAAGAACAGAAGGACGAUGUCCAU |  |  | 212 | 6.04
UAGAUGUGAGGAUAUGGUAAAGAUAGAAUGAUGAAAGAACUCCAGAAGGCACAUGAGGAUCACCCAUGUAGAUG | 26.9 | 55 |  | 
UUAAUUAAUUAAGCGCAAGAUCACAUGAGGAUCACCCAUGUAUAGGAUAUCAGCUCGAUUAGAGCUGAGAAGGAUACAUAGCGC | 203 | 568 |  | 
AGGUACAUGAGGAUCACCCAUGUAAGAGCCCUCAUGCGAUGUAGAAGGAUAAUGCGAGAAGUGCUAUAGGAUAUACAUGAGAAA | 140 | 143 |  | 
ACUUUCAUUGUGAGGAUAUGCCCAAAUAAAAGCGGGCAGAAGGCACAUGAGGAUCACCCAUGUCCUGCGGUUAU | 34.6 | 394 |  | 
CCGGAAGGUUAGGAUAUGCUUCCACAUAUCUAAGCAGAAGGAACCACAUGAGGAUCACCCAUGUUUAUGGGCCG | 262 | 261 |  | 
UUCAAGUUGCGAGGAUAUCGUGUUAACAUGAGGAUCACCCAUGUAAAGGUAUAUUAAAUUAUCUUCGAGAAGGCGCUUAAUGUA |  |  | 22.6 | 20.3
GCGUACAUAUCAGGAUAUCAUUGAAUGGAUUAACACAGUGAAUACAUGAGGAUCACCCAUGUGCUUGAGAAGGGAUUACUACGC | 11.1 | 10.4 |  | 
AAGUACCGGUGAGGAUAUUUUUAAUAGAACUUUAUGAUAUACAUGAGGAUCACCCAUGUUACUUUAAAGAAGGCAUCGGAUAAA | 18.3 | 14.6 |  | 
AUCAGGCAAGGAUAUGAUAUAGGACACAUGAGGAUCACCCAUGUCCACCGAACGAUCGUUUCAGAAGGUGCACAGU | 72.8 | 41 |  | 
AUAUCUAUGUAAGGAUAUAGAUGAUAUACGCCUCCGACAUGAGGAUCACCCAUGUUAUAUUUUGUCUAGAAGGUACAUUGUCGG |  |  | 168 | 170
GCGCUUAUACAGAAGGCCAUAUACAUGAGGAUCACCCAUGUUAUUUGGUGGAGGAUAUGUUUAUUAUUACAGGUAGAUGAGCGC |  |  | 6.3 | 5.72
ACAUAAAUUCGAGGAUAUCGGUGAUUUAAUUUACGAGAAGGCGAUAAAAGUUAUAAACUUAUAGACAUGAGGAUCACCCAUGUA |  |  | 34.9 | 33.1
CAGCGGGUCUUCAGGGUAAUGAACAUGAGGAUCACCCAUGUGCAGGAUAUGACGGAUCCGCACCGUCAGAAGGGCACUAAGUGA | 26.7 | 32.5 |  | 
UGCUAGAAAGGAUAUACAUGAGGAUCACCCAUGUAACCCUAUAUGAGAGUUCCCGUUUGUAGAAGGUUCUCGUG | 16.9 | 26.5 |  | 
GUGAAGAUAGCAGGAUAUAUAUUUCCUACAUGAGGAUCACCCAUGUAGGUGAUCAGCCGAGUAAAGUAGAAGGGCUAUCUUUAC |  |  | 16.1 | 10.7
GCAUGUGUGUAAGGAUAUGCAUCACUGAGAAAUUUAGUGAGGAAGAUCACAUGAGGAUCACCCAUGUAGAAGGUACACACGUGC | 8.01 | 56.9 |  | 
GUGUACGGAGGAUAUGCUGGAAUCUAGCGAAGCUAGGUUCCACAUGAGGAUCACCCAUGUAGAAGGCUGUACAC | 24.8 | 14.2 |  | 
GGGUACAUCGGAGGAUAUCAUGUAAAUACAUGAGGAUCACCCAUGUCGAUGGAGACAUCGGAGAUUGAGAAGGCGGAUGUACCG |  |  | 309 | 23.1
